# Measured values of several laboratories.
# Protocols differ between the studies behind these lines.
# CSNK1A1L: Casein kinase I isoform alpha-like (CSNK1A1L, Homo sapiens, UniProt Q8N752)
# CHRM1: Muscarinic acetylcholine receptor M1 (CHRM1, Homo sapiens, UniProt P11229)
# CDK3: Cyclin-dependent kinase 3 (CDK3, Homo sapiens, UniProt Q00526)
Structure (SMILES),target,assay,system,conditions,quantity,value
CCCCC(=O)Nc1ccc(-c2ccc3ncn(CCC)c(=O)c3c2)cn1,CSNK1A1L,"binding, competition with immobilised ligand",,0.5 µM,remaining binding,99%
CNC(=O)COc1cc2cc(Nc3nc(N4CCC(C(=O)N(C)C)CC4)ncc3Cl)cc(OC)c2n(C)c1=O,"B-cell lymphoma 6 protein (BCL6, Homo sapiens, UniProt P41182)","target engagement in cells, BRET",HEK-293T,1 µM,inhibition,> 90%
Cc1cc(F)cc2c(CCC(=O)N[C@@H]3C(=O)NC[C@H]3O)c(-c3ccc(F)cc3)[nH]c12,CHRM1,cell-free assay,,10 µM,inhibition,14%
COc1ccc2oc(-c3ccc4nc(N)oc4c3)c/c(=N\c3ccccc3NC(=O)CCN)c2c1,"Tyrosine-protein kinase ABL1 (Abl1, Mus musculus, UniProt P00520)",binding,,1 µM,remaining binding,91%
CNS(=O)(=O)c1ccc(Nc2ncc(C(F)(F)F)c(N3CCC[C@](C)(O)C3)n2)c(C)c1,CDK3,"binding, competition with immobilised ligand",,1 µM,remaining binding,49%
C1=C/COCc2cc(ccc2OCCN2CCCC2)Nc2nccc(n2)-c2cccc(c2)COC/1,CSNK1A1L,binding,,0.1 µM,remaining binding,99%
C#Cc1cc(-c2cc(Nc3nc(N[C@@H](C)c4ccc(F)cn4)ncc3Cl)n[nH]2)ccc1C=O,"Tyrosine-protein kinase JAK1 (JAK1, Homo sapiens, UniProt P23458)","enzyme activity, inhibitor",,0.2 µM,inhibition,89.1%
CCN1/C(=C/C(C)=O)Sc2ccc(F)cc21,"Prostaglandin E2 receptor EP2 subtype (PTGER2, Homo sapiens, UniProt P43116)","ligand displacement, radioligand",,10 µM,inhibition,4.3%
NC/C(=C\F)COc1cccc(Cn2c(=S)[nH]c(=O)c3[nH]cnc32)c1,CHRM1,"ligand displacement, radioligand",,10 µM,inhibition,< 50%
Cc1cc(S(=O)(=O)N[C@H]2CC[C@H](CN3CCN(c4ccc(C5CCC(=O)NC5=O)cc4F)CC3)CC2)ccc1Nc1ncc(C(F)(F)F)c(N2CCC[C@](C)(O)C2)n1 (some centres unmarked),CDK3,"binding, competition with immobilised ligand",,1 µM,remaining binding,63%
Cc1cc(O)c(-c2ccc([C@@H](C)CN(C)C)cc2)c2c1[nH]c(=O)c1sccc12,"Serine/threonine-protein kinase Sgk1 (SGK1, Homo sapiens, UniProt O00141)","enzyme activity, inhibitor",,0.1 µM,inhibition,-3.37%
